How the values were obtained:
[1] = target: Sodium-dependent dopamine transporter (Rattus norvegicus) (UniProt P23977); experiment: Ability to inhibit the uptake of [3H]dopamine (DA) 0.1 uM concentration at rat brain synaptosomes; type: functional, subcellular
In short: (§1)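 Male Wistar rat brain synaptosomes (P2 fraction): hypothalamus for NE, striatum for DA, cerebral cortex for 5-HT. Buffer is Tris- or HEPES-buffered salt medium with glucose, ascorbate and nialamide, pH 7.4 at 37 °C. Preincubated 10 min at 37 °C with compound. Uptake started with [3H]NE 100–300 nM, [3H]DA 50–300 nM or [3H]5-HT 100–200 nM, incubated 3 min (DA) or 6–10 min (NE, 5-HT). Blanks held on ice. Filtered, counted by scintillation.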

[2] = target: Norepinephrine transporter (Rattus norvegicus) (UniProt Q9WTR4); experiment: Ability to inhibit the uptake of [3H]norepinephrine (NE) 0.1 uM concentration at rat brain synaptosomes; type: functional, subcellular; in short: as §1
Chain of Norepinephrine transporter (Rattus norvegicus) (Q9WTR4 as listed by the source): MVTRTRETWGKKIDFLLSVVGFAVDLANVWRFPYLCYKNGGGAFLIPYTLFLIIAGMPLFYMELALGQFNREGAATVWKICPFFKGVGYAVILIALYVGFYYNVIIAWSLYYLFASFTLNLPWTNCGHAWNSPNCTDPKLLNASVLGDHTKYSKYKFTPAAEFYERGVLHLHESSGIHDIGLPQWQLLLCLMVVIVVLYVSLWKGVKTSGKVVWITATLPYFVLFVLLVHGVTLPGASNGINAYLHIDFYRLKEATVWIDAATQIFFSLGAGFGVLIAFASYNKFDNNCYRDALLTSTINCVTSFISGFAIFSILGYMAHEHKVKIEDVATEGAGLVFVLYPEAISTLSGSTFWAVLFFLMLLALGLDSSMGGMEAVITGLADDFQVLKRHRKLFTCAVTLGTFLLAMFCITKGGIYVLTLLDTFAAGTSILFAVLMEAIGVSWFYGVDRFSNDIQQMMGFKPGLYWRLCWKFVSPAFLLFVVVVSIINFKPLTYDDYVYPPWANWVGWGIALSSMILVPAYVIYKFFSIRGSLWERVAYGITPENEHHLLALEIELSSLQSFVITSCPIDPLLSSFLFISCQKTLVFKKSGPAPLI

[3] = target: Sodium-dependent serotonin transporter (Rattus norvegicus) (UniProt P31652); experiment: Ability to inhibit the uptake of [3H]- serotonin(5-HT) 0.1 uM concentration at rat brain synaptosomes; type: functional, subcellular; in short: as §1
Chain of Sodium-dependent serotonin transporter (Rattus norvegicus) (P31652 whole entry): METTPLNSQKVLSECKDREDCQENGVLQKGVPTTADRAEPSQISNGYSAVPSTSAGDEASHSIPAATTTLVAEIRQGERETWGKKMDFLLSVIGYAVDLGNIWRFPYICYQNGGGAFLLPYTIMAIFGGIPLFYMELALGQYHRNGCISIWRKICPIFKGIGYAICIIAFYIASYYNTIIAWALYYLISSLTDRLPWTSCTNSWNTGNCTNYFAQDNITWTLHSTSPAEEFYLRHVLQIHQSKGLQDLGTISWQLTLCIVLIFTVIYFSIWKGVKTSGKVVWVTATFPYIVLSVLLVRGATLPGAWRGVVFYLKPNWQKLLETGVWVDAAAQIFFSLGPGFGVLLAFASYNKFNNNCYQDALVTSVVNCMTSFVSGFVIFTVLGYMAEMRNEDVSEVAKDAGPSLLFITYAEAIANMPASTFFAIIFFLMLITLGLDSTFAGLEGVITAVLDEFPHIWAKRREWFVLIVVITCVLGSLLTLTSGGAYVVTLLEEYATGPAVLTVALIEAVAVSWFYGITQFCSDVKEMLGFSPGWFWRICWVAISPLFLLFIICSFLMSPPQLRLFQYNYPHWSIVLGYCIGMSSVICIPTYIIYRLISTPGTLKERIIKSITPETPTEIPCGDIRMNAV

[4] = species on record: Mus musculus; experiment: Antagonism of tetrabenazine (TBZ)-induced depression in mice measured for ptosis; type: functional; conditions: Mus musculus; read-out: ED50
In short: (§2)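 Nonfasted male Swiss Webster mice, 18–24 g, ten per dose level and in saline controls. Test compound given ip 30 min before tetrabenazine 32 mg/kg ip; dose expressed as free base. Motor activity and ptosis scored. Control response ≤90% corrected by Abbott's formula.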

[5] = species on record: Mus musculus; experiment: Antagonism of tetrabenazine (TBZ)-induced depression measured in mice by motor activity; type: functional; conditions: Mus musculus; read-out: ED50; in short: as §2
[6] = species on record: Mus musculus; experiment: Gross behavioral effects ascertained in mice; W indicates weak stimulant or depressant activity of little significance.; type: functional, organism-based
In short: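 Male Swiss Webster mice, 18–24 g, three per dose, given ip doses of 1, 3, 10, 30, 100 and 300 mg/kg. Observed for gross behavior and held for 4 days. Scored as weak (W), stimulant (S), depressant (D) or convulsant (C).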

[7] = target: Sodium-dependent dopamine transporter (Rattus norvegicus, UniProt P23977); experiment: Inhibition of the uptake of tritiated dopamine (DA) in rat synaptosomes; type: subcellular, Brain
Chain of Sodium-dependent dopamine transporter (P23977 whole entry): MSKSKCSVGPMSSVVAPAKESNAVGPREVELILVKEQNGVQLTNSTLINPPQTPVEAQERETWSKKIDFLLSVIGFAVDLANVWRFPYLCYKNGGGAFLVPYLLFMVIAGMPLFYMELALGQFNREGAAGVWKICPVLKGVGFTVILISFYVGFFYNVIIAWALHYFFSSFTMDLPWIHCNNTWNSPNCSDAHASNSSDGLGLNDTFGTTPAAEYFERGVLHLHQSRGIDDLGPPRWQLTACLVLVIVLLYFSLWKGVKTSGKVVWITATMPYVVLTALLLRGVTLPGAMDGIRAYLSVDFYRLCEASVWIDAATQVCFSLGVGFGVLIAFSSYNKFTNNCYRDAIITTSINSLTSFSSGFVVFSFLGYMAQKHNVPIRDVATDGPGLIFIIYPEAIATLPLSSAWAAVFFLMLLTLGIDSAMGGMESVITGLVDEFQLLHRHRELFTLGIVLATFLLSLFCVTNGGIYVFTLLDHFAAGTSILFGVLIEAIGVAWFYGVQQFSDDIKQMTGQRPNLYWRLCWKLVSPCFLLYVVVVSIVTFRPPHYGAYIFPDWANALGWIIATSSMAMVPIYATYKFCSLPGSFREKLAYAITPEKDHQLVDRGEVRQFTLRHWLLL

[8] = target: Norepinephrine transporter (Rattus norvegicus, UniProt Q9WTR4); experiment: Inhibition of uptake of tritiated norepinephrine (NE) in rat synaptosomes; type: subcellular, Brain
Chain of Norepinephrine transporter (Q9WTR4 whole entry): as the sequence (Q9WTR4 as listed by the source) above

[9] = target: D(2) dopamine receptor (Rattus norvegicus) (UniProt P61169); experiment: Binding affinity towards dopamine receptor D2 at 1.0 uM concentration
Chain of D(2) dopamine receptor (Rattus norvegicus) (P61169 whole entry): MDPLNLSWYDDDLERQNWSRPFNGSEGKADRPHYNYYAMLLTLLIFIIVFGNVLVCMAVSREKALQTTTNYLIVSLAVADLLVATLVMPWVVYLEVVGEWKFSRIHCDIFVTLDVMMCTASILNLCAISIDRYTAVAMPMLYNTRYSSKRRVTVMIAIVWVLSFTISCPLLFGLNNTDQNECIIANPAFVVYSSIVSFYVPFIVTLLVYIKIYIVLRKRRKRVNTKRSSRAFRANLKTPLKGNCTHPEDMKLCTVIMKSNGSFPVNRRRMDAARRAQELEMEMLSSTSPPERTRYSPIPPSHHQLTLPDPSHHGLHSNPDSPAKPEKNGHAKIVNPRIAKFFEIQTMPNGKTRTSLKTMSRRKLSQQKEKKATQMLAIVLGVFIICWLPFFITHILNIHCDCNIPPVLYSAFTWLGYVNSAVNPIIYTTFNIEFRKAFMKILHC
In short: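 Rat brain crude synaptic membranes in 20 mM NaHEPES pH 7.5. Ligands: α1 cortex […] 0.4 nM, nonspecific with (-)-NE 100 μM, 30 min at 25 °C. […] D2 striatum [3H]spiperone 0.05 nM with (+)-butaclamol 1 μM, 45 min at 37 °C. S1 cortex [3H]5-HT 1 nM plus glutathione and MgCl2, with 5-HT 10 μM, 20 min at 37 °C. […] Samples filtered on GF/B and counted.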

Chain of Sodium-dependent dopamine transporter (Rattus norvegicus) (P23977 whole entry): as the sequence (P23977 whole entry) above

inhibition [1] [%]	inhibition [2] [%]	inhibition [3] [%]	Ki [7] [nM]	Ki [8] [nM]	inhibition [9] [%]	Compound	ED50 [4] [mg/kg]	ED50 [5] [mg/kg]	behavior [6]
5	58	25	–	–	–	FC(F)(F)c1cc([C@@H]2CN3CCC[C@@H]3c3ccccc32)cc(C(F)(F)F)c1	–	–	–
–	–	–	25.7	1.5	–	FC(F)(F)c1cccc([C@@H]2CN3CCC[C@@H]3c3ccccc32)c1 (stereo in doubt; (+)-37b)	–	–	–
8	–	5	–	~100	–	FC(F)(F)c1cccc([C@@H]2CN3CCC[C@@H]3c3cccc(Cl)c32)c1	–	–	–
–	–	–	8.8	15	–	COc1ccc(NC(=O)Nc2ccc([C@@H]3CN4CCC[C@H]4c4ccccc43)cc2)cc1	–	–	–
15	100	-3	–	–	–	c1ccc(C[C@@H]2CN3CCC[C@H]3c3ccccc32)cc1	–	–	–
–	–	–	128	10.6	–	FC(F)(F)c1ccc([C@@H]2CN3CCC[C@@H]3c3ccccc32)cc1	~2	> 3	–
–	–	–	117	5.6	–	Cc1ccccc1[C@@H]1CN2CCC[C@@H]2c2ccccc21	~1	~1	–
–	–	–	119	27.6	–	Br.COc1ccc([C@@H]2CN3CCC[C@H]3c3ccccc32)cc1	3	~50	Weak
3	0	6	–	–	–	O=C(O)c1ccccc1[C@@H]1CN2CCC[C@@H]2c2ccccc21	–	–	–
–	–	–	2.8	2.2	–	COc1ccc2c(c1)[C@H]1CCCN1C[C@H]2c1ccccc1	–	–	–
–	–	–	360	8.8	–	Br.Oc1ccccc1[C@@H]1CN2CCC[C@@H]2c2ccccc21	~2	> 3	Weak
–	–	–	84.5	90.2	–	NC(=O)c1ccc([C@@H]2CN3CCC[C@@H]3c3ccccc32)cc1	–	–	–
5	1	1	–	–	–	O=C(O)c1ccccc1[C@@H]1CN2CCC[C@H]2c2ccccc21	–	–	–
-3	0	-3	–	–	–	FC(F)(F)c1cc([C@@H]2CN3CCC[C@H]3c3ccccc32)cc(C(F)(F)F)c1	–	–	–
–	–	–	94.2	3.4	–	Br.O=[N+]([O-])c1ccc([C@@H]2CN3CCC[C@@H]3c3ccccc32)cc1	0.08	0.17	Weak
–	–	–	258	40.8	–	Br.O[C@@]1(c2ccccc2)CN2CCC[C@H]2c2ccccc21	6.2	~25	Weak
–	–	–	32.6	22.3	6	Br.Oc1ccc([C@@H]2CN3CCC[C@H]3c3ccccc32)cc1O	1.8	> 30	Partial stimulant
–	–	–	2.5	0.62	–	Br.Clc1ccc2c(c1)[C@H]1CCCN1C[C@H]2c1ccccc1	~0.5	~0.3	–
–	–	–	26.5	1.5	–	Br.Brc1ccccc1[C@@H]1CN2CCC[C@@H]2c2ccccc21	~1	~0.6	–
–	–	–	168	32.6	–	FC(F)(F)c1cccc([C@@H]2CN3CCCC3c3cc(Cl)ccc32)c1 (stereo not given in full)	–	–	–
-1	12	-6	–	–	–	Cc1ccccc1[C@@H]1CN2CCC[C@H]2c2ccccc21	–	–	–
–	–	–	230	29.9	–	CCCCc1ccc([C@@H]2CN3CCC[C@@H]3c3ccccc32)cc1	9.1	> 60	Weak
–	–	–	279	11.5	–	Fc1cccc(Cl)c1[C@@H]1CN2CCC[C@@H]2c2ccccc21	> 3	> 3	–
–	–	–	5.2	0.79	–	Br.COc1ccc([C@@H]2CN3CCC[C@@H]3c3ccccc32)cc1	0.03	0.27	Weak
0	7	–	–	–	–	Br.c1ccc([C@@H]2Cc3ccccc3[C@@H]3CCCN23)cc1	0.87	> 30	Weak
–	–	–	11.2	3.1	–	FC(F)(F)c1ccc2c(c1)[C@H]1CCCN1C[C@H]2c1ccccc1	–	–	–

The remaining lines, values behind:

Compound	inhibition [1] [%]	inhibition [2] [%]	inhibition [3] [%]	Ki [7] [nM]	Ki [8] [nM]	inhibition [9] [%]	ED50 [4] [mg/kg]	ED50 [5] [mg/kg]	behavior [6]
c1ccc([C@H]2CN3CCCC[C@H]3c3ccccc32)cc1	–	–	–	> 1000	13.7	–	> 30	> 30	Weak
O=C(Nc1ccccc1)Nc1ccc([C@@H]2CN3CCC[C@@H]3c3ccccc32)cc1	–	–	–	24.5	117	–	–	–	–
O[C@]1(c2ccccc2)CN2CCC[C@H]2c2ccccc21	–	–	–	28.5	8.1	–	1.6	8.4	Weak
Clc1ccc([C@@H]2CN3CCC[C@@H]3c3ccccc32)c(Cl)c1	–	–	–	–	–	–	~1	~2	–
C[C@@]12CCCN1C[C@H](c1ccc(Cl)cc1)c1ccccc12	–	–	–	7.6	3.8	–	1.5	6.8	Weak
CCN1Cc2ccccc2C(c2ccccc2)C1 (stereo not given)	–	–	–	36.4	5.6	–	~10	~10	Weak
Clc1cccc2c1[C@H](c1ccccc1)CN1CCC[C@H]21	–	–	–	25.3	11.6	–	–	–	–
Clc1ccc([C@@H]2CN3CCC[C@H]3c3ccccc32)cc1Cl	–	–	–	30.8	16	–	8	~41	Weak
N#Cc1ccc([C@@H]2CN3CCC[C@@H]3c3ccccc32)cc1	–	–	–	–	–	–	~2	~2	–
CCn1cc(C(=O)O)c(=O)c2ccc(Cc3ccccc3)nc21 [AMFONELIC ACID]	–	–	–	7.2	41.1	–	–	–	–
CSc1ccc([C@@H]2CN3CCC[C@@H]3c3ccccc32)cc1 (stereo in doubt; (-)-48b)	–	–	–	–	–	5	–	–	–
Br.F[C@]1(c2ccccc2)CN2CCC[C@H]2c2ccccc21	26	–	6	–	30.7	–	1.2	~3	Weak
Br.c1csc([C@H]2CN3CCC[C@H]3c3ccsc32)c1	–	–	–	39.8	14.6	–	~30	~24	Weak
Clc1ccc([C@@H]2CN3CCC[C@H]3c3cc(Cl)ccc32)cc1	–	–	–	65.1	33.8	–	~37	> 100	Weak
CSc1ccccc1[C@@H]1CN2CCC[C@@H]2c2ccccc21	–	–	–	–	–	–	~0.6	~0.6	–
Br.Cn1ccc2c1[C@@H](c1ccccc1)CN1CCC[C@@H]21	–	–	–	9.8	7.5	–	~0.75	2.4	Weak
Clc1ccc([C@@H]2CN3CCC[C@H]3c3ccccc32)cc1	–	–	–	–	–	–	5.4	8.1	Weak
C[C@@]12CCCN1C[C@@H](c1ccc(Cl)cc1)c1ccccc12	–	–	21	~100	~100	–	–	–	Weak
c1ccc([C@H]2CN3CC[C@H]3c3ccccc32)cc1	–	–	–	81.6	6.3	–	1.25	~2	–
COc1cccc2c1[C@H](c1ccccc1)CN1CCC[C@H]21	–	–	–	12.3	11.5	–	1.2	10	Weak
Br.CS(=O)(=O)c1ccc([C@@H]2CN3CCC[C@H]3c3ccccc32)cc1	–	–	–	–	–	–	17.7	> 30	Weak
Br.c1ccc2c(c1)[C@@H](C1CCCCC1)CN1CCC[C@@H]21	–	–	–	604	81	–	1.9	6.4	Weak
CN1Cc2c(N)cccc2C(c2ccccc2)C1 (stereo not given) [NOMIFENSINE]	–	–	–	–	–	–	0.11	0.18	Partial stimulant
CC(=O)Nc1ccc([C@@H]2CN3CCC[C@H]3c3ccccc32)cc1	57	27	–	–	–	–	1.8	4.4	Weak
